Assay results pooled from the literature.
Cell line: Vero
Read-out: cell growth or viability

SMILES | test | setting | IC50
NC1=NC(=NS(=O)(=O)c2ccc(N)cc2)NC(=O)C1N=Nc1ccccc1C(=O)O (stereo not shown) | MTT | 72 h | 57.4 µM
C/C(=N/NC(=O)c1cn(-c2ccccc2)nc1-c1ccccc1)c1c(O)cc(C)oc1=O | MTT | 48 h | 664 µM
NC1=NN(C(=O)C=Cc2ccccc2)C(=O)C1N=Nc1ccccc1C(=O)O (stereo not shown) | MTT | 72 h | 59.7 µM
O=C1[C@H](CC[C@H](O)c2ccc(F)cc2)[C@@H](c2ccc(O)cc2)N1c1ccc(F)cc1 | MTT | 72 h | 36.5 µg/mL
O=C1C[C@@H](c2ccccc2)Oc2c(Cc3ccccc3O)c(O)c(Cc3ccccc3O)c(O)c21 | MTT | 72 h | 48.7 µM
C[C@@H]1C[C@H]2[C@@H]3CCC4=CC(=O)C=C[C@]4(C)[C@@]3(F)[C@@H](O)C[C@]2(C)[C@@]1(O)C(=O)CO | MTT | 48 h | 80.1 µM
CO[C@H]1[C@H](O[C@H]([C@H]2O[C@@H](n3ccc(=O)[nH]c3=O)[C@H](O)[C@@H]2O)[C@H](NCCCNC(=O)[C@@H](NC(=O)[C@@H](NC(=O)N[C@H](C(=O)O)C(C)C)[C@@H]2CCN=C(N)N2)[C@@H](OC(=O)CCCCCCCCCCCCN(O)C(=N)N)C(C)C)C(=O)O)O[C@H](CN)[C@H]1O | WST-1 | – | > 35 µM
C/C(=N/NC(=O)c1cn(-c2ccccc2)nc1-c1ccc(Cl)cc1)c1c(O)cc(C)oc1=O | MTT | 48 h | 102 µM
COc1cccc2c1C(=O)c1c(O)c3c(c(O)c1C2=O)C[C@@](O)(C(=O)CO)C[C@@H]3O[C@H]1C[C@H](N)[C@H](O)[C@H](C)O1 | MTT | 72 h | 2.1 µM
CO[C@H]1[C@H](O[C@H]([C@H]2O[C@@H](n3ccc(=O)[nH]c3=O)[C@H](O)[C@@H]2O)[C@H](NCCCNC(=O)[C@@H](NC(=O)[C@@H](NC(=O)N[C@H](C(=O)O)C(C)C)[C@@H]2CCN=C(N)N2)[C@@H](O)C(C)C)C(=O)O)O[C@H](CN)[C@H]1O | WST-1 | – | > 35 µM
